{
  "source": "ChEMBL document CHEMBL3352487",
  "about": "“Synthesis, antibacterial activity, and biological evaluation of formyl hydroxyamino derivatives as novel potent peptide deformylase inhibitors against drug-resistant bacteria” (Eur J Med Chem, 2014)",
  "key": {"[1]": {"experiment": "Volume of distribution at steady state in Sprague-Dawley rat at 5 mg/kg, iv", "type": "ADME, organism-based", "design": "dose 5 mg/kg, route intravenous", "settings": "in vivo, read-out: Vdss"}, "Streptococcus pyogenes [2]": {"system": "Streptococcus pyogenes", "experiment": "Antimicrobial activity against Streptococcus pyogenes 1308007P after 24 hrs by broth microdilution method", "type": "functional", "outline": "(§1)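 Broth microdilution following NCCLS M7-A4; ATCC strains and clinical isolates from a provincial hospital.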"}, "[3]": {"experiment": "AUC (0 to infinity) in Sprague-Dawley rat at 5 mg/kg, iv", "type": "ADME, organism-based", "design": "time infinity, dose 5 mg/kg, route intravenous", "settings": "plasma"}, "[4]": {"experiment": "AUC (0 to infinity) in Sprague-Dawley rat at 25 mg/kg, po", "type": "ADME, organism-based", "design": "dose 25 mg/kg, route oral, time infinity", "settings": "plasma"}, "Escherichia coli [5]": {"system": "Escherichia coli", "experiment": "Antimicrobial activity against Escherichia coli isolate 3 after 24 hrs by broth microdilution method", "type": "functional", "settings": "isolate 3, 24 h", "outline": "as §1"}, "[6]": {"experiment": "Mean residence time (0 to t) in Sprague-Dawley rat at 5 mg/kg, iv", "type": "ADME, organism-based", "design": "dose 5 mg/kg, route intravenous", "settings": "in vivo"}, "[7]": {"experiment": "Half life in Sprague-Dawley rat at 25 mg/kg, po", "type": "ADME, organism-based", "design": "dose 25 mg/kg, route oral", "settings": "in vivo"}, "[8]": {"experiment": "Cmax in Sprague-Dawley rat at 25 mg/kg, po", "type": "ADME, organism-based", "design": "dose 25 mg/kg, route oral", "settings": "in vivo"}, "[9]": {"experiment": "Half life in Sprague-Dawley rat at 5 mg/kg, iv", "type": "ADME, organism-based", "design": "dose 5 mg/kg, route intravenous", "settings": "in vivo"}, "Streptococcus pneumoniae [10]": {"system": "Streptococcus pneumoniae", "experiment": "Antimicrobial activity against Streptococcus pneumoniae N1387 after 24 hrs by broth microdilution method", "type": "functional", "settings": "N1387, 24 h", "outline": "as §1"}, "Staphylococcus aureus [11]": {"system": "Staphylococcus aureus", "experiment": "Antimicrobial activity against Staphylococcus aureus WCUH29 after 24 hrs by broth microdilution method", "type": "functional", "settings": "WCUH29, 24 h", "outline": "as §1"}, "Haemophilus influenzae [12]": {"system": "Haemophilus influenzae", "experiment": "Antimicrobial activity against Haemophilus influenzae H128 after 24 hrs by broth microdilution method", "type": "functional", "settings": "H128, 24 h", "outline": "as §1"}, "[13]": {"system": "Staphylococcus epidermidis", "experiment": "Antimicrobial activity against Staphylococcus epidermidis after 24 hrs by broth microdilution method", "type": "functional", "outline": "as §1"}, "Streptococcus pyogenes [14]": {"system": "Streptococcus pyogenes", "experiment": "Antimicrobial activity against Streptococcus pyogenes 1307006P after 24 hrs by broth microdilution method", "type": "functional", "outline": "as §1"}, "[15]": {"experiment": "Oral bioavailability in Sprague-Dawley rat at 25 mg/kg", "type": "ADME, organism-based", "settings": "in vivo"}, "Moraxella catarrhalis": {"system": "Moraxella catarrhalis", "experiment": "Antimicrobial activity against Moraxella catarrhalis 1502 after 24 hrs by broth microdilution method", "type": "functional", "settings": "Moraxella catarrhalis, 1502, 24 h", "outline": "as §1"}, "Haemophilus influenzae [16]": {"system": "Haemophilus influenzae", "experiment": "Antimicrobial activity against AcrA-deficient Haemophilus influenzae H128 after 24 hrs by broth microdilution method", "type": "functional", "settings": "H128, 24 h", "outline": "as §1"}, "Escherichia coli [17]": {"system": "Escherichia coli", "experiment": "Antimicrobial activity against Escherichia coli isolate 1 after 24 hrs by broth microdilution method", "type": "functional", "settings": "isolate 1, 24 h", "outline": "as §1"}, "[18]": {"experiment": "Clearance in Sprague-Dawley rat at 5 mg/kg, iv", "type": "ADME, organism-based", "design": "dose 5 mg/kg, route intravenous", "settings": "in vivo"}, "hERG (KCNH2) [19]": {"molecular_target": "T1, hERG (KCNH2) (Homo sapiens, UniProt Q12809)", "T1 sequence (Q12809 whole entry)": "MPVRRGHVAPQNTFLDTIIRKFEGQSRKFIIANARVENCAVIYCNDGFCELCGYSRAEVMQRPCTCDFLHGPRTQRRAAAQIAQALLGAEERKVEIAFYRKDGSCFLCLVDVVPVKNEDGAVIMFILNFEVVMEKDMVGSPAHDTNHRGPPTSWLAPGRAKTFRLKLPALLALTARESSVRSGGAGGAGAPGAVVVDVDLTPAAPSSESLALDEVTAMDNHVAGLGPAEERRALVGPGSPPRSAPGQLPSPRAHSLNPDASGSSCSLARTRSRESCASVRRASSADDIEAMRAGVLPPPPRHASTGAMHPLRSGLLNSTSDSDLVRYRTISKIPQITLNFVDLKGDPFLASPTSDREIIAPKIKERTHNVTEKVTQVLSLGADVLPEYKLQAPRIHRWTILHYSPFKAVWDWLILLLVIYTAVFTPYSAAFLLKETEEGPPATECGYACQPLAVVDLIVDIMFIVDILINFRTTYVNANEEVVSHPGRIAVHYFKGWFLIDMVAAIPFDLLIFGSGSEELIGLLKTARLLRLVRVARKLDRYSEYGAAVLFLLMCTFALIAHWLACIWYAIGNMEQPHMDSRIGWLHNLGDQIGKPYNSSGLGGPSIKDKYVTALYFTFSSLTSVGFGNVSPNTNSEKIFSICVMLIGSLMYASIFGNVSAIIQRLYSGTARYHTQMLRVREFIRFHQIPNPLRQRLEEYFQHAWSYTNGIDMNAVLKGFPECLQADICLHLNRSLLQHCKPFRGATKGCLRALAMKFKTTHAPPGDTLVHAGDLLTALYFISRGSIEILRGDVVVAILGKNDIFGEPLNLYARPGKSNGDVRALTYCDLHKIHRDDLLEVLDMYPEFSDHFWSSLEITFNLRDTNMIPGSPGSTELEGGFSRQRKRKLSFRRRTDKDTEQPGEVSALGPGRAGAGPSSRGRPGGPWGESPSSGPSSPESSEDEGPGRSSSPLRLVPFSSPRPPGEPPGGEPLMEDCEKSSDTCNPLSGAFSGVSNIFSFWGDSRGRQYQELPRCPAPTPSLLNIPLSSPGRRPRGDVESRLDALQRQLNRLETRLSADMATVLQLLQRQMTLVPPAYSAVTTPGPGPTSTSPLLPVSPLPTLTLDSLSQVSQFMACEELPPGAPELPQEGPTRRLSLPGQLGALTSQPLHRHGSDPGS", "experiment": "Inhibition of human ERG at 1 uM"}, "[20]": {"experiment": "Mean residence time (0 to t) in Sprague-Dawley rat at 25 mg/kg, po", "type": "ADME, organism-based", "design": "dose 25 mg/kg, route oral", "settings": "in vivo"}, "[21]": {"experiment": "AUC (0 to t) in Sprague-Dawley rat at 25 mg/kg, po", "type": "ADME, organism-based", "design": "dose 25 mg/kg, route oral", "settings": "plasma"}, "Staphylococcus aureus [22]": {"system": "Staphylococcus aureus", "experiment": "Antimicrobial activity against Staphylococcus aureus after 24 hrs by broth microdilution method", "type": "functional", "outline": "as §1"}, "Enterococcus faecium": {"system": "Enterococcus faecium", "experiment": "Antimicrobial activity against Enterococcus faecium X7501 after 24 hrs by broth microdilution method", "type": "functional", "settings": "X7501, 24 h", "outline": "as §1"}, "hERG (KCNH2) [23]": {"molecular_target": "T1, hERG (KCNH2)", "experiment": "Inhibition of human ERG at 10 uM"}, "Enterococcus faecalis": {"system": "Enterococcus faecalis", "experiment": "Antimicrobial activity against Enterococcus faecalis Isolate 1 after 24 hrs by broth microdilution method", "type": "functional", "settings": "Isolate 1, 24 h", "outline": "as §1"}, "Staphylococcus aureus [24]": {"system": "Staphylococcus aureus", "experiment": "Antimicrobial activity against Staphylococcus aureus OXFORD after 24 hrs by broth microdilution method", "type": "functional", "outline": "(§2)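 Broth microdilution following NCCLS M7-A4, using ATCC strains and clinical isolates from a provincial hospital.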"}, "Streptococcus pneumoniae [25]": {"system": "Streptococcus pneumoniae", "experiment": "Antimicrobial activity against Streptococcus pneumoniae ERY2 after 24 hrs by broth microdilution method", "type": "functional", "settings": "ERY2, 24 h", "outline": "as §1"}, "Staphylococcus aureus [26]": {"system": "Staphylococcus aureus", "experiment": "Antimicrobial activity against methicillin-resistant Staphylococcus aureus after 24 hrs by broth microdilution method", "type": "functional", "outline": "as §2"}, "Haemophilus influenzae [27]": {"system": "Haemophilus influenzae", "experiment": "Antimicrobial activity against Haemophilus influenzae Q1 after 24 hrs by broth microdilution method", "type": "functional", "settings": "Q1, 24 h", "outline": "as §1"}, "[28]": {"experiment": "AUC (0 to t) in Sprague-Dawley rat at 5 mg/kg, iv", "type": "ADME, organism-based", "design": "dose 5 mg/kg, route intravenous", "settings": "plasma"}, "[29]": {"experiment": "Tmax in Sprague-Dawley rat at 25 mg/kg, po", "type": "ADME, organism-based", "design": "dose 25 mg/kg, route oral", "settings": "in vivo"}, "Staphylococcus aureus [30]": {"system": "Staphylococcus aureus", "experiment": "Antimicrobial activity against methicillin-susceptible Staphylococcus aureus after 24 hrs by broth microdilution method", "type": "functional", "outline": "as §1"}, "Streptococcus pneumoniae [31]": {"system": "Streptococcus pneumoniae", "experiment": "Antimicrobial activity against Streptococcus pneumoniae 1629 after 24 hrs by broth microdilution method", "type": "functional", "settings": "Streptococcus pneumoniae, 1629, 24 h", "outline": "as §1"}, "Escherichia coli [32]": {"system": "Escherichia coli", "experiment": "Antimicrobial activity against Escherichia coli isolate 2 after 24 hrs by broth microdilution method", "type": "functional", "settings": "isolate 2, 24 h", "outline": "as §1"}},
  "data": [
    {"compound": "O=CN(O)C[C@@H](CC1CCCC1)C(=O)N1CC=C[C@H]1C(=O)Nc1ccc(F)c[n+]1[O-]", "values": [
      {"measurement": "Vd", "setting": "[1]", "result": 1.6, "unit": "L/kg"},
      {"measurement": "MIC", "setting": "Streptococcus pyogenes [2]", "result": 0.5, "unit": "µg/mL"},
      {"measurement": "AUC(0-inf)", "setting": "[3]", "result": 1620, "unit": "ng·h/mL"},
      {"measurement": "AUC(0-inf)", "setting": "[4]", "result": 1810, "unit": "ng·h/mL"},
      {"measurement": "MIC", "setting": "Escherichia coli [5]", "result": 64, "unit": "µg/mL"},
      {"measurement": "MRT last", "setting": "[6]", "result": 30.2, "unit": "min"},
      {"measurement": "half-life", "setting": "[7]", "result": 155, "unit": "min"},
      {"measurement": "Cmax", "setting": "[8]", "result": 956, "unit": "ng/mL"},
      {"measurement": "half-life", "setting": "[9]", "result": 48.4, "unit": "min"},
      {"measurement": "MIC", "setting": "Streptococcus pneumoniae [10]", "result": 0.125, "unit": "µg/mL"},
      {"measurement": "MIC", "setting": "Staphylococcus aureus [11]", "result": 0.125, "unit": "µg/mL"},
      {"measurement": "MIC", "setting": "Haemophilus influenzae [12]", "result": 2, "unit": "µg/mL"},
      {"measurement": "MIC", "setting": "[13]", "result": 0.25, "unit": "µg/mL"},
      {"measurement": "MIC", "setting": "Streptococcus pyogenes [14]", "result": 0.25, "unit": "µg/mL"},
      {"measurement": "bioavailability", "setting": "[15]", "result": 22.4, "unit": "%"},
      {"measurement": "MIC", "setting": "Moraxella catarrhalis", "result": "≤ 0.06", "unit": "µg/mL"},
      {"measurement": "MIC", "setting": "Haemophilus influenzae [16]", "result": "≤ 0.06", "unit": "µg/mL"},
      {"measurement": "MIC", "setting": "Escherichia coli [17]", "result": 64, "unit": "µg/mL"},
      {"measurement": "clearance", "setting": "[18]", "result": 51.7, "unit": "mL/min/kg"},
      {"measurement": "inhibition at 1 µM", "setting": "hERG (KCNH2) [19]", "result": 1.15, "unit": "%"},
      {"measurement": "MRT last", "setting": "[20]", "result": 2.01, "unit": "h"},
      {"measurement": "AUC(0-t)", "setting": "[21]", "result": 1630, "unit": "ng·h/mL"},
      {"measurement": "MIC", "setting": "Staphylococcus aureus [22]", "result": 0.25, "unit": "µg/mL"},
      {"measurement": "MIC", "setting": "Enterococcus faecium", "result": 1, "unit": "µg/mL"},
      {"measurement": "inhibition at 10 µM", "setting": "hERG (KCNH2) [23]", "result": 0.89, "unit": "%"},
      {"measurement": "MIC", "setting": "Enterococcus faecalis", "result": 2, "unit": "µg/mL"},
      {"measurement": "MIC", "setting": "Staphylococcus aureus [24]", "result": 0.5, "unit": "µg/mL"},
      {"measurement": "MIC", "setting": "Streptococcus pneumoniae [25]", "result": 0.25, "unit": "µg/mL"},
      {"measurement": "MIC", "setting": "Staphylococcus aureus [26]", "result": 0.25, "unit": "µg/mL"},
      {"measurement": "MIC", "setting": "Haemophilus influenzae [27]", "result": 1, "unit": "µg/mL"},
      {"measurement": "AUC(0-t)", "setting": "[28]", "result": 1610, "unit": "ng·h/mL"},
      {"measurement": "Tmax", "setting": "[29]", "result": 22.5, "unit": "min"},
      {"measurement": "MIC", "setting": "Staphylococcus aureus [30]", "result": 0.5, "unit": "µg/mL"},
      {"measurement": "MIC", "setting": "Streptococcus pneumoniae [31]", "result": 0.5, "unit": "µg/mL"},
      {"measurement": "MIC", "setting": "Escherichia coli [32]", "result": 32, "unit": "µg/mL"}
    ]}
  ]
}
